Screens as filed in PubChem BioAssay.
Most compounds without a hit are left out; they make up all but 1.7% or so of the library.
MLLE-PAM2 inh = blocks PAM2 peptide binding to the PABP1 MLLE domain. P11940. GST-MLLE / FITC-PAM2 fluorescence polarization. inhibition, % at 20 µM. actives 0.36% (n = 360,000); in the data active = inhibition above about 35%, passing the limit was not always enough;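 note: plate controls were DMSO wells with GST-MLLE for no effect and wells lacking GST-MLLE protein for full effect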
MT1-MMP act inh = blocks activation of human MT1-MMP; P50281; HT1080 RFP-PRO-GFP cells, GFP/RFP ratio fluorescence, overnight; percent of plate control window, DMSO zero; GFP/RFP ratio change, % at 20 µM; actives 0.061% (n = 360,000);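 active = GFP/RFP ratio change of at least 30% with cell ATP level not reduced by more than half and red fluorescence within 50% of control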
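Material – HT1080 RFP-PRO-GFP cells · Control set – DMSO wells and RFP-L50D-GFP cells · Incubation – overnight cell settling, then overnight compound exposure, 37 °C, 5% CO2 · Compound dosing – single-point 20 µM compound, 1% DMSO · Read-out – GFP/RFP fluorescence ratio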
PABP polyA inh = blocks human PABP binding to poly(A) RNA | P11940 | fluorescence polarization | inhibition, % at 35 µM | actives 1% (n = 290,000);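 note: calls also rest on retests at 20 µM and on dose response follow-up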
eIF4H inh = inhibitors of RNA binding by human eIF4H; Q15056; eIF4H fluorescence polarization binding assay; inhibition, % at 35 µM; actives 0.94% (n = 290,000);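 note: calls also rest on retests at 20 µM and on dose response follow-up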
SKN-1 inh = C. elegans SKN-1 inhibition; actives 0.49% (n = 360,000); C. elegans VP596 Pgst-4::GFP/RFP ratio, acrylamide-induced, 24 h; AID 624304; inhibition, % at 21.8 µM;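 active = interference check ratio from 0.5 to 1.5 plus GFP to RFP signal ratio inhibition reaching or exceeding a fixed threshold, cut at about 30% in these data, passing the limit was not always enough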
An asterisk follows results filed as active; ? = inconclusive; · = no result given; + = active, no number. Unless noted, the rule behind the calls is not given here.

SMILES	MLLE-PAM2 inh	MT1-MMP act inh	PABP polyA inh	eIF4H inh	SKN-1 inh
NC(=O)NOCc1c(F)cccc1Cl	-5	4	54*	6	-2
O=C(NCCN1C(=O)S/C(=C\c2ccc(Cl)c([N+](=O)[O-])c2)C1=O)C1=COCCO1	-11	1	·	·	10
N#Cc1c2n(c(=S)n(-c3ccccc3[N+](=O)[O-])c1=O)CCCCC2	51*	1	11	6	-10
CCOc1cc(/C=N/NC(=O)CCn2nc(C)cc2C)ccc1O	2	3	11	0	-6
CN(c1ccccc1)c1nc2ccsc2c(=O)s1	6	-2	13	-4	43*
O=C(O)CCCCCN1C(=O)C(O)=C(C(=O)/C=C/c2ccccc2)C1c1ccccc1[N+](=O)[O-] (stereo not given)	47*	-5	-4	4	8
CCOc1ccccc1CN1CCCC(CNS(=O)(=O)c2ccc(OC)cc2)C1 (stereo not given)	-13	2	-5	-6	-1
CN(C)CCNc1oc(COc2ccc(Cl)cc2Cl)nc1C#N	15	-8	62*	30	7
Cc1ccc(N=Cc2cc(Cc3ccccc3Cl)cc([N+](=O)[O-])c2O)c(O)c1	-99	-1	14	21	-1
COc1ccc(NC(=O)CNC(=O)c2cccs2)cc1Cl	8	-4	-6	-5	-3
CCN1C(=O)[C@H]2[C@H]3CN=C(SCC(=O)c4ccccc4)N3[C@@](C)(C(=O)OC)[C@H]2C1=O	45*	6	·	·	-15
COc1cc(C(=O)NCCc2c[nH]c3ccccc23)ccc1OCc1c(C)noc1C	-11	10	59	+	4
O=C(O)CSc1ncnc2sc3c(c12)CCCC3	0	-1	13	1	-3
O=C(CN1C(=O)S/C(=C\c2ccccc2)C1=O)NCCCn1ccnc1	43*	3	1	-2	-5
Cc1cccc(C)c1NC(=O)CN(C)CC(=O)c1c(N)n(Cc2ccccc2)c(=O)n(C)c1=O	-14	3	·	·	-2
Cc1cc(C(=O)O)ccc1-n1c(C)cc(/C=C(/C#N)C(=O)Nc2ccccc2)c1C	4	0	57*	63*	8
Clc1ccc(-c2cnc3ccccc3n2)cc1	-2	5	-4	3	42*
NC(=S)n1[nH]c(-c2ccc([N+](=O)[O-])cc2)c(N=Nc2ccccc2[N+](=O)[O-])c1=O	32	9	-31	38	6
COC(=O)c1ccc(-c2ccc(Cl)cc2)nc1C	19	-2	9	6	51*
CCCCN(C)C(=O)Cn1nc(Cc2ccncc2)c2ccccc2c1=O	2	-5	6	-5	15
C=C(C)CN(CC)C(=O)CSc1nc(O)cc(=O)n1C1CCCC1	14	-4	5	-6	-8
Cc1ccc(N2CSC3=C(C#N)C(c4cccs4)CC(=O)N3C2)cc1 (stereo not given)	-30	-1	82*	61*	-7
O=C(CCNC(=O)c1ccc(Cl)cc1)Nc1ccc(S(=O)(=O)N2CCCCC2)cc1	-8	1	·	·	6
N#CC(=C=[N-])c1nc2ccccc2nc1-[n+]1ccccc1	6	8	10	3	12
Cc1ccsc1C(=O)N1CCC1(C)C(=O)NCC(C)(C)C (stereo not given)	-8	6	·	·	23
SMILES	MLLE-PAM2 inh	MT1-MMP act inh	PABP polyA inh	eIF4H inh	SKN-1 inh
O=C(CCc1nc(-c2ccccc2)no1)NC1CCCCCC1	5	-1	·	·	8
O=C(CN1C(=O)S/C(=C\c2ccccc2)C1=O)NNC(=O)c1ccccc1O	5	6	97*	7.4*	7
CCOCC(=O)Nc1ccc(C)c(Cl)c1	2	·	-5	1	36*
O=C(N/N=C/c1ccc([N+](=O)[O-])o1)c1cc(-c2cccc(Br)c2)nc2ccccc12	-19	20	8	56*	22
Cc1ccc(-c2ccnc3nc(-n4cccc4)nn23)o1	2	2	+	56*	4
O=C(N/N=C/c1cc(Br)c(Br)o1)c1cccnc1	59*	-11	3	?	-9
Brc1cccc(OCCSc2ncccn2)c1	-4	-3	1	-2	50*
CCOc1ccccc1C(=O)N1CCN=C1SCc1cccnc1	40*	-1	-6	-5	16
O=C(Cc1c(Cl)cccc1Cl)N/N=C/c1cccnc1	-16	1	-14	-1	5
Cc1ccc(-c2cc(C(=O)Nc3ccc(S(=O)(=O)Nc4nccs4)cc3)c3ccccc3n2)c(C)c1	22	-6	+	60*	4
CCCCCn1cnc2sc(-c3ccccc3)cc2c1=O	0	-4	-8	-6	40*
COc1cc2oc3ccccc3c(=O)c2cc1OC	1	4	-7	-2	2
COc1cc(-c2cc(C(=O)Nc3ccccc3N3CCOCC3)c3ccccc3n2)cc(OC)c1OC	5	-8	-10	6	-4
Cc1ccc(Cn2c(CCCO)nc3ccccc32)cc1	5	0	14	2	-1
O=C(CSc1ccc2c(c1)OCCO2)Nc1ncc(Cl)cc1Cl	8	0	3	4	16
O=C(N[C@H]1C/C=C\C[C@@H](CC(=O)N(CCO)Cc2ccccc2)C(=O)NC[C@H](c2ccccc2)OC1=O)OCC1c2ccccc2-c2ccccc21	-8	-8	·	·	-33
COc1ccc(/C=N/NC(=O)c2nnn(-c3nonc3N)c2-c2cccs2)c(OC)c1	1	1	-10	-10	15
O=C(O)c1ccc(Nc2ccc([N+](=O)[O-])c3nonc23)cc1	-29	-1	-15	-14	44*
COCCNC(=O)c1ccc(-c2ccc(OC)cc2C)c2ccoc12	-5	0	·	·	36*
COc1cccc(C(C(=O)NC2CCCC2)N(C(=O)c2ccco2)c2ccc(C(C)=O)cc2)c1OC (stereo not given)	-10	-3	-12	1	10
C=CCn1c(C)cc(C(=O)COc2ccc(C)nc2[N+](=O)[O-])c1C	-3	3	0	?	9
Cc1ccc(NCC(=O)N2CCN(S(=O)(=O)c3ccccc3)CC2)cc1F	6	1	·	·	15
NCCCCCc1nnc(SCC(N)=O)o1	0	0	1	-6	0
COc1ccc(C(=O)N/C(=C\c2ccco2)C(=O)NCc2cccnc2)cc1	15	-3	8	61*	12
O=C(O)c1cccc(-n2cccc2/C=C/[N+](=O)[O-])c1	25	-10	76*	94*	-1
Cc1cc(C)c(NC(=O)Cn2nnc(C(=O)NCc3ccc4c(c3)OCO4)c2N)c(C)c1	2	0	-1	-12	8
COC(=O)c1cccc(NC(=O)CSc2nc(O)c(-c3ccccc3)c(=O)[nH]2)c1	29	1	37*	?	1
Cc1c(C(=O)N2CC(C)OC(C)C2)[nH]c2ccc(Br)cc12 (stereo not given)	-13	0	-12	7	7
O=c1c2cc3c(cc2[nH]c(=S)n1Cc1ccco1)OCO3	-15	-2	3	-4	40*
